27 molecules from PubChem BioAssay AID504499 (Broad Institute, 2011) can be followed below.

The source made the active and inactive calls.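 How the source made its calls: active means compounds whose fitted half-maximal growth inhibition potency lies within ten times the top tested dose; inconclusive means flat inhibition of 30 to 70 percent, or poor fit; inactive means the rest.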

As a reminder, the AC50 is the midpoint of the concentration-response curve, whichever way the signal moves.

Test system in one test: not listed separately
Description: single-agent antifungal activity without fluconazole – CaCi-2, no fluconazole, powder samples, set 9, counter-screen for antifungal drug resistance project, dose response (AID 504499). The conditions noted are these: C. albicans CaCi-2 growth without fluconazole, Alamar Blue, 48 h; at 26 µM (top of the series). A digest of the protocol:
(§1)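 System: Candida albicans strain CaCi-2 yeast cells / Technique: Alamar Blue fluorescence, 544/590 nm / Dosing: pin-transferred compounds / Read-out: relative yeast growth derived from Alamar Blue fluorescence signal / Schedule: Yeast–compound growth 48 h, 37 °C, then Alamar Blue 2 h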
On the technique in general: A counterscreen serves to expose hits that act by an unwanted route or on another target.
For the molecule `O=C(Cn1c2ccccc2c2nc3n(c(=O)c21)CCS3)N1CCC(F)(F)CC1`, the growth change, negative = inhibition is 5.44% (inactive). The same measure, in the same setting: with `COC(=O)Cn1nc(-c2cscn2)c2ccccc21` the figure was -11.4% (inactive); with `O=C(Cn1c2ccc(F)cc2c2nc3n(c(=O)c21)CCS3)N1CC=CC1`, 2.91% (inactive). Same read-out and setting: with `COC(=O)Cn1nc(-c2cnco2)c2ccccc21` the figure was 22% (inactive); with `O=C(Cn1c2ccccc2c2nc3n(c(=O)c21)CCS3)N1CC=CC1`, 6.32% (inactive). The same measure, in the same setting: with `CC1(O)CN(C(=O)Cn2c3ccccc3c3nc4n(c(=O)c32)CCS4)C1` the figure was 5.26% (inactive); with `COC(=O)n1nc(-c2ccccc2)c2ccccc21`, -9.34% (inactive); with `CN1CCN(C(=O)Cn2c3ccccc3c3nc4n(c(=O)c32)CCS4)CC1`, 2.02% (inactive). As for `COC(=O)Cn1nc(-c2cccc(OC)c2)c2ccccc21`, the growth change, negative = inhibition is -28.4% (inactive). Turning to `COC(=O)Cn1nc(C2CCCCC2)c2ccccc21`, the growth change, negative = inhibition was -13.2% (inactive). Same read-out and setting: with `c1ccc(-c2nn(Cc3nnco3)c3ccccc23)cc1` the figure was 18.3% (inactive); with `CC1CCN(CCn2c3ccccc3c3nc4n(c(=O)c32)CCS4)CC1`, 2.22% (inactive). With `COC(=O)Cn1nc(C2CC2)c2ccccc21`, the growth change, negative = inhibition is 4% (inactive). Consider `COC(=O)Cn1nc(-c2cccnc2)c2ccccc21`, for which the growth change, negative = inhibition was 1.88% (inactive). Still for that read-out and setting: with `O=C(O)Cn1c2ccc(F)cc2c2nc3n(c(=O)c21)CCS3` the figure was -15.5% (inactive); with `COC(=O)Cn1nc(-c2cccc(C)c2)c2ccccc21`, -23.2% (inactive).

As to `O=C(Cn1c2ccc(F)cc2c2nc3n(c(=O)c21)CCS3)N1CCC(F)(F)CC1`, the growth change, negative = inhibition is -9.87% (inactive). Same read-out and setting: with `O=C(Cn1c2ccccc2c2nc3n(c(=O)c21)CCS3)N1CCCCC1` the figure was -17.6% (inactive); with `O=C(Cn1c2ccccc2c2nc3n(c(=O)c21)CCS3)N1CCC(F)(F)C1`, 5.06% (inactive); with `COC(=O)Cn1nc(-c2cccc(F)c2)c2ccccc21`, -24.6% (inactive). For `O=C(Cn1c2ccccc2c2nc3n(c(=O)c21)CCS3)N1CCCC1`, the growth change, negative = inhibition was -33.3% (inactive).

For the molecule `CCc1nn(CC(=O)OC)c2ccccc12`, the growth change, negative = inhibition was -15.4% (inactive). As for `COC(=O)Cn1nc(-c2ccccc2)c2cccnc21`, the growth change, negative = inhibition was -7.57% (inactive). For the molecule `COC(=O)Cn1nc(C(C)(C)C)c2ccccc21`, the growth change, negative = inhibition is 6.09% (inactive). With `O=C(O)Cn1c2ccccc2c2nc3n(c(=O)c21)CCS3`, the growth change, negative = inhibition was 31.2% (inactive). The same measure, in the same setting: with `O=C(Cn1c2ccc(F)cc2c2nc3n(c(=O)c21)CCS3)N1CCC(F)(F)C1` the figure was -1.64% (inactive).

In another test the test system is C. albicans CaCi-2 (fluconazole-resistant clinical isolate) growth without fluconazole, Alamar Blue, 48 h. The test is described as above.
Details: not given
The procedure, abridged: as §1
For `COC(=O)Cn1c2ccc(F)cc2c2nc3n(c(=O)c21)CCS3`, the concentration at half-maximal activity (AC50) was 19.4 µM.
